Test [1] has as its system Staphylococcus aureus. Briefly: Antibacterial activity against Staphylococcus aureus expressing aminoglycoside-[…] after 24 hrs by geometric microdilution method. Format: functional. Put shortly:
(§1)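 Broth cultures were incubated in plates at 37 °C, and growth was read as absorbance at 650 nm after 1, 4, 7 and 24 h. Ampicillin (16 mg/L) was the positive control and DMSO the negative control. Each MIC (μg/mL) is the average of at least three determinations.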
On the technique in general: In broth dilution the organism is exposed to a series of concentrations in liquid medium.

In test [2] the test system is Staphylococcus aureus. Briefly: Antibacterial activity against Staphylococcus aureus expressing aminoglycoside-3'-O-phosphoryltransferase after 24 hrs by geometric microdilution method. The test is classed as functional. Put shortly: as §1
The test system of test [3] is Staphylococcus aureus. Put plainly: Antibacterial activity against Staphylococcus aureus expressing aminoglycoside-6'-N-acetyltransferase/2''-O-phosphoryltransferase after 24 hrs by geometric microdilution method. The test is classed as functional. Put shortly:
as §1

Test [4] concerns Staphylococcus aureus. Briefly: Antibacterial activity against fluoroquinolone-resistant Staphylococcus aureus 1199B expressing NorA efflux pump after 24 hrs by geometric microdilution method. The test is classed as functional. In a few lines: as §1
Test [5] relates to Staphylococcus aureus. Put plainly: microbe, parasite or virus in culture. As to conditions: ATCC 25923, 24 h.
Test [6] deals with Escherichia coli. Briefly: Antibacterial activity against Escherichia coli L58058.1 expressing ANT2''-1A after 24 hrs by geometric microdilution method. Format: functional.
The subject of test [7] is Escherichia coli. Put plainly: Antibacterial activity against Escherichia coli PAZ505H8101 expressing AAC6'-1B after 24 hrs by geometric microdilution method. Format: functional.
Test [8] has as its system Klebsiella pneumoniae. Briefly: Antibacterial activity against Klebsiella pneumoniae ATCC 700603 after 24 hrs by geometric microdilution method. Format: functional.
Test [9] deals with Pseudomonas aeruginosa. Put plainly: Antibacterial activity against Pseudomonas aeruginosa PA22 (PT629) expressing MexXY after 24 hrs by geometric microdilution method. Format: functional.
Test [10] deals with Pseudomonas aeruginosa. Put plainly: Antibacterial activity against Pseudomonas aeruginosa F03 expressing AAC6'-2A after 24 hrs by geometric microdilution method. Format: functional.
For test [11], the system named is Pseudomonas aeruginosa. Briefly: Antibacterial activity against Pseudomonas aeruginosa ATCC 27853 after 24 hrs by geometric microdilution method. Format: functional.
Test [12] has as its system Acinetobacter lwoffii. Briefly: Antibacterial activity against Acinetobacter lwoffii AI.88-483 expressing APH3'-6A after 24 hrs by geometric microdilution method. Format: functional.
In test [13] the test system is Staphylococcus aureus. Put plainly: Antibacterial activity against vancomycin-resistant Staphylococcus aureus VRS2 after 24 hrs by geometric microdilution method. Format: functional. In a few lines: as §1
The test system of test [14] is Staphylococcus aureus. Briefly: Antibacterial activity against healthcare-acquired methicillin-resistant Staphylococcus aureus ATCC 33592 after 24 hrs by geometric microdilution method. The test is classed as functional. In a few lines:
as §1

Test [15] has as its system Staphylococcus aureus. Put plainly: Antibacterial activity against 14- and 15-membered macrolide-resistant Staphylococcus aureus expressing MsrA efflux pump after 24 hrs by geometric microdilution method. The test is classed as functional. In a few lines:
as §1

For test [16], the system named is Escherichia coli. Briefly: microbe, parasite or virus in culture. To be noted: ATCC 25922, 24 h.
The test system of test [17] is Acinetobacter lwoffii. Put plainly: Antibacterial activity against Acinetobacter lwoffii ATCC 17925 after 24 hrs by geometric microdilution method. The test is classed as functional. To be noted: ATCC 17925, 24 h.

Values after ≈ are worked out from the molar mass of the structure shown.

Take `CCCCCCCCCCCCCCCCCCO[C@@H]1[C@@H](N)[C@@H](O[C@H]2[C@H](O)[C@@H](O)[C@H](N)C[C@@H]2N)O[C@H](CN)[C@H]1O`: the MIC in test [1], in [2], in [3], in test [4] and in test [5] was above 128 µg/mL in each case.

Take GENTAMICIN: the MIC is 64 µg/mL in [6]; 1 µg/mL in [7]; 8 µg/mL in test [8]; 4 µg/mL in test [9]; above 128 µg/mL in [10]; 1 µg/mL in test [11]. Moreover, the MIC in test [12] came to 4 µg/mL; in test [13] it was 32 µg/mL; in test [14], 1 µg/mL.

For the compound `CCCCCCCCCCCCCCCCCCO[C@@H]1[C@@H](O)[C@H](O[C@H]2O[C@H](CN)[C@@H](O)[C@H](O)[C@H]2N)[C@@H](N)C[C@H]1N`, the MIC in test [14] (ATCC 33592, 24 h) was above 128 µg/mL; in test [1], above 256 µg/mL; in test [2], above 256 µg/mL; in test [3] it was above 256 µg/mL; in test [4], above 256 µg/mL; in test [5], above 128 µg/mL.

Regarding `N[C@H]1[C@@H](O[C@H]2[C@H](O)[C@@H](O)[C@H](N)C[C@@H]2N)O[C@H](CO)[C@@H](O)[C@@H]1O` [PAROMAMINE], the MIC is above 128 µg/mL in [6] (L58058.1, 24 h); above 128 µg/mL in test [7] (PAZ505H8101, 24 h); above 128 µg/mL in test [9]; above 128 µg/mL in test [10] (F03, 24 h); above 128 µg/mL in [11] (ATCC 27853, 24 h); above 128 µg/mL in [13] (VRS2, 24 h). Also, the MIC in test [14] (ATCC 33592, 24 h) was above 128 µg/mL; in [1], above 128 µg/mL; in [2], above 128 µg/mL; in test [3] it was above 128 µg/mL; in test [15] it was above 128 µg/mL; in [4], above 128 µg/mL. Also, the figures for the MIC in test [16] and in test [5] were above 128 µg/mL and 32 µg/mL (≈ 99 µM), respectively.

Regarding `NC[C@H]1O[C@H](O[C@H]2[C@H](O)[C@@H](OCCCc3ccc4ccccc4c3)[C@H](N)C[C@@H]2N)[C@H](N)[C@@H](OCCCc2ccc3ccccc3c2)[C@@H]1OCCCc1ccc2ccccc2c1`, the MIC in test [6] (L58058.1, 24 h) was above 128 µg/mL; in test [7] (PAZ505H8101, 24 h) it was 32 µg/mL (≈ 38.7 µM); in test [9], 128 µg/mL (≈ 155 µM); in [10] (F03, 24 h) it was 64 µg/mL (≈ 77.4 µM); in test [11] (ATCC 27853, 24 h) it was 128 µg/mL (≈ 155 µM); in test [13] (VRS2, 24 h), above 128 µg/mL. The MIC in [14] (ATCC 33592, 24 h) is 128 µg/mL (≈ 155 µM); in [1] it was 128 µg/mL (≈ 155 µM); in test [2], 32 µg/mL (≈ 38.7 µM); in test [3] it was 64 µg/mL (≈ 77.4 µM); in test [15], 32 µg/mL (≈ 38.7 µM); in test [4] it was above 128 µg/mL. The MIC in test [16] is 128 µg/mL (≈ 155 µM); in test [5] it was above 128 µg/mL.

Consider `NC[C@H]1O[C@H](O[C@H]2[C@H](O)[C@@H](OCc3ccc4ccccc4n3)[C@H](N)C[C@@H]2N)[C@H](N)[C@@H](OCc2ccc3ccccc3n2)[C@@H]1OCc1ccc2ccccc2n1`, for which the MIC in [6] (L58058.1, 24 h) is above 128 µg/mL; in test [7] (PAZ505H8101, 24 h), above 128 µg/mL; in test [8] (ATCC 700603, 24 h), above 128 µg/mL; in [9], above 128 µg/mL; in test [10] (F03, 24 h), above 128 µg/mL; in [11] (ATCC 27853, 24 h) it was above 128 µg/mL. Moreover, the MIC was above 128 µg/mL in [12] (AI.88-483, 24 h); 128 µg/mL (≈ 172 µM) in test [17]; 64 µg/mL (≈ 85.8 µM) in test [13] (VRS2, 24 h); 64 µg/mL (≈ 85.8 µM) in test [14] (ATCC 33592, 24 h); above 128 µg/mL in [1]; 64 µg/mL (≈ 85.8 µM) in [2]. Moreover, the MIC is 128 µg/mL (≈ 172 µM) in test [3], above 128 µg/mL in test [4], above 128 µg/mL in [16] and 128 µg/mL (≈ 172 µM) in [5].

These data come from ChEMBL document CHEMBL2429794, “Tuning the antibacterial activity of amphiphilic neamine derivatives and comparison to paromamine homologues” (J Med Chem, 2013).
